# Assay outcomes: PubChem, Sanford-Burnham Center for Chemical Genomics
# Shown are actives, neighbours in structure and some others; about 3% of the full set was active somewhere.
# SENP8 block-1 – human SENP8 protease inhibitors, primary screen, biochemical, fluorescence, Nedd8 protein substrate, uHTS; actives 0.64% (n = 360,000); AID 602440, 2012; inhibition, % at 20 µM; recombinant SENP8; in the data active = inhibition mostly above about 40%, no sharp cut-off; inactive = mostly below about 27%
# Target sequence (Q96LD8 whole entry, looked up): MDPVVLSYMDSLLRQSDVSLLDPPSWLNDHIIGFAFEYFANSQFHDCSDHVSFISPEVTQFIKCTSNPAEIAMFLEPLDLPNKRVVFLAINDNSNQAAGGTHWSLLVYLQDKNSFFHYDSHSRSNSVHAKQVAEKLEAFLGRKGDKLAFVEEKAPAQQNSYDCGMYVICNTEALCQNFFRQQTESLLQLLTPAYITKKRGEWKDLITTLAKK
# Apaf-1 inh – inhibitors of human Apaf-1 apoptosome, primary screen, biochemical, DEVD-Rh110 fluorescence, uHTS. AID 489030, 2010. reconstituted apoptosome caspase-3 activity. actives 0.71% (n = 330,000). inhibition, % at 20 µM. Apoptotic protease-activating factor 1 (Homo sapiens), O14727; active = inhibition of at least 40% at 20 µM;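 note: plate controls were DMSO wells for no effect and DEVD-CHO caspase inhibitor wells for full effect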
#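 detection = Rh110 fluorescence intensity | test system = biochemical Apaf-1 apoptosome reconstitution | also added = cytochrome c and DEVD-Rh110 substrate | schedule = 30 min plus 50 min, RT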
# UBC13 inh – UBC13 polyubiquitin chain formation inhibitors, primary screen, biochemical, TR-FRET, uHTS. Ubiquitin-conjugating enzyme E2 N (Homo sapiens), P61088. inhibition, % at 20 µM. actives 0.47% (n = 330,000). AID 485273, 2010; in the data active = inhibition above about 45%, passing the limit was not always enough
# SENP7 block – SENP7 protease inhibitors, primary screen, biochemical, luminescence, uHTS | Sentrin-specific protease 7 (Homo sapiens), Q9BQF6 | recombinant SENP7, Z-RLRGG-aminoluciferin luminescence, 40 min | inhibition, % at 5 µM | actives 1.5% (n = 330,000) | AID 434973, 2010;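 active = inhibition above about 50% at the single test dose, limit read from the data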;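 note: plate controls were DMSO with enzyme for no effect and no enzyme buffer wells for full effect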
# SENP8 block-2 – SENP8 protease inhibitors, primary screen, biochemical, luminescence; Sentrin-specific protease 8 (Homo sapiens), Q96LD8; purified SENP8, Z-RLRGG-aminoluciferin cleavage; actives 1.2% (n = 330,000); AID 2540, 2010; inhibition, % at 10 µM; in the data active = inhibition above about 50%
# SENP6 inh – SENP6 protease inhibitors, primary screen, biochemical, luminescence, uHTS | Recombinant SENP6 catalytic domain, aminoluciferin luminescence | inhibition, % at 10 µM | actives 1.8% (n = 330,000) | AID 2599, 2010;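 active = inhibition above about 50% at the single tested dose, limit read from the data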;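 note: plate controls were DMSO wells with enzyme for no effect and DMSO wells lacking enzyme for full effect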
# Target sequence (Q9GZR1 628-1112 limits assumed): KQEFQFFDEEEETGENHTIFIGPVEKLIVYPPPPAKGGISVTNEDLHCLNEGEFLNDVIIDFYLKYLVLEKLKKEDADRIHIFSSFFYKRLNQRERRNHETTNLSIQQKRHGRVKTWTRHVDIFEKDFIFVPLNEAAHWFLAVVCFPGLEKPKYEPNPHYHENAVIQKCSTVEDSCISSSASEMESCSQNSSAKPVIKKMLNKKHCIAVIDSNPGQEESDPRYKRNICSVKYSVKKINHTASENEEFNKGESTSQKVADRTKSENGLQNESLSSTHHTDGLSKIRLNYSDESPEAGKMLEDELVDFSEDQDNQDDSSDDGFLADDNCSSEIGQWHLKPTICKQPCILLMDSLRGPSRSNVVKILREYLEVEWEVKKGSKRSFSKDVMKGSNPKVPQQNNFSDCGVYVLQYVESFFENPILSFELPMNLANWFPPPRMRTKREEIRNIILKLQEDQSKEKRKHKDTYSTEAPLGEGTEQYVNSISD
# SENP8 conf – SENP8 protease inhibitors, retest, confirmation, biochemical, luminescence, single concentration. actives 40% (n = 6,200). Recombinant SENP8, Z-RLRGG-aminoluciferin luminescence, 60 min. shares compounds with SENP7 block. inhibition, % at 12.5 µM;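 active = mean inhibition across replicates above about 50%, limit read from the data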
# SENP6 conf – SENP6 protease inhibitors, confirmation, biochemical, luminescence, single concentration | recombinant SENP6, Z-RLRGG-aminoluciferin luminescence | AID 488915, 2010 | shares compounds with SENP7 block | actives 58% (n = 6,200) | inhibition, % at 12.5 µM
# SENP7 confirm – SENP7 protease inhibitors, retest, confirmation, biochemical, luminescence, single concentration; AID 488917, 2010; shares compounds with SENP7 block; actives 69% (n = 6,200); recombinant SENP7, Z-RLRGG-aminoluciferin luminescence, 40 min; inhibition, % at 12.5 µM
# Casp3 select – caspase-3 protease inhibitors, confirmation, selectivity assay for SENP inhibitor project, biochemical, single concentration; shares compounds with SENP7 block; inhibition, % at 12.5 µM; actives 60% (n = 6,200); purified caspase-3, Z-DEVD-aminoluciferin luminescence, 60 min;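 active = mean inhibition above about 50%, limit read from the data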;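 note: plate controls were enzyme with DMSO for no effect and wells without caspase-3 for full effect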
# SENP luc ctr – interferes with luciferase luminescence in SENP counter-screen; shares compounds with SENP7 block; Pre-incubated SENP8/Z-RLRGG-aminoluciferin, luciferase luminescence interference; inhibition, % at 12.5 µM; actives 39% (n = 6,200);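 active = mean inhibition above about 50% when retested at one dose, limit read from the data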;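 note: plate controls were DMSO wells with completed reaction for no effect and substrate without enzyme for full effect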
# * = called active by the depositor; i = inactive; . = no result shown.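 Rule for the calls, unless noted: active = mean inhibition above about 50% in the one-dose retest (limit read from the data); inactive = the rest.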
SMILES,SENP8 block-1,Apaf-1 inh,UBC13 inh,SENP7 block,SENP8 block-2,SENP6 inh,SENP8 conf,SENP6 conf,SENP7 confirm,Casp3 select,SENP luc ctr
O=C(CCCc1ccccc1)c1ccc2c(c1)OCCO2,5.8,4.3,0.3,95.7*,92.6*,92.2*,94.9*,96.6*,102.0*,90.8*,66.7*
C/C(=N\OC(=O)Nc1ccccc1)c1ccc(C)cc1,28.0,-17.3,0.1,73.4*,69.6*,67.4*,82.2*,82.9*,96.3*,78.6*,77.6*
CN1CCN(CCCNC(=O)c2ccc(/C=C3/Sc4ccccc4N(Cc4cccc(Cl)c4)C3=O)cc2)CC1,-290.5,.,.,.,.,.,.,.,.,.,.
Cc1ccccc1N=CC1=C(O)c2ccccc2C1=O,40.1*,-2.3,-14.0,102.2*,92.6*,98.1*,94.4*,97.7*,102.4*,97.3*,54.3*
Cc1cc(NC(=O)CSc2nnc(-c3ccncc3)n2-c2ccccc2)no1,-13.5,3.6,1.4,5.1,-4.1,-3.7,.,.,.,.,.
O=C(CSc1ccc2c(c1)OCCO2)Nc1cccnc1,12.0,-2.6,3.9,1.4,0.1,-2.2,.,.,.,.,.
CSc1ccc(NC(=O)Nc2cc(C)ccn2)cc1,17.5,10.3,-4.4,77.9*,29.2,48.9,13.1,30.4,30.9,34.7,11.0
CCC(=O)Nc1nc(C)c(-c2csc(Nc3ccccn3)n2)s1,-214.1,17.3,14.7,44.5,59.0*,23.0,51.5*,69.4*,85.7*,30.0,57.8*
N/C(=N\OC(=O)c1cccc2ccccc12)c1ccccn1,-44.8,-4.1,-2.2,77.4*,69.2*,79.6*,80.6*,79.4*,93.9*,78.7*,84.3*
O=C(Nc1cccc(F)c1)c1ccc2c(c1)OCCO2,2.5,2.4,3.1,93.2*,87.1*,89.0*,-3.7,87.5*,99.2*,89.7*,88.9*
O=C(O)c1ccc(CNS(=O)(=O)c2ccc(Oc3ccccc3Cl)cc2)cc1,7.6,-3.4,0.2,-7.3,20.3,34.6,.,.,.,.,.
COc1ccc(Cl)cc1S(=O)(=O)Nc1ncn[nH]1,6.1,4.7,0.5,-0.1,-9.5,-15.4,.,.,.,.,.
Cc1cc(N)n(-c2ccc(Cl)cc2)n1,8.9,-2.3,5.4,4.5,-5.9,11.6,.,.,.,.,.
COc1ccccc1N(CC(=O)NC1CCCCC1)C(=O)c1csnn1,20.8,1.1,3.8,0.6,5.7,-3.6,.,.,.,.,.
CN(C)c1ccc(/C=N/N=C/c2ccccc2O)cc1,-25.7,-22.4,3.6,97.4*,83.6*,86.2*,47.3,58.0*,60.9*,58.9*,34.1
O=C(COC(=O)c1ccc([N+](=O)[O-])s1)Nc1ncc(C(F)(F)F)cc1Cl,9.5,34.1,-9.0,10.1,-7.2,71.4*,30.9,84.0*,36.0,1.0,-2.9
CC(C)(C)c1ccc(-c2nc3cc(N)ccc3o2)cc1,-432.9,7.2,15.8,78.2*,73.6*,82.8*,42.0,84.1*,94.6*,48.5,77.4*
O=C(Nc1ccccc1)c1ccc(-c2ccccc2Cl)o1,11.6,10.8,3.2,60.2*,21.3,65.9*,4.8,24.2,81.8*,38.1,1.3
Nn1c(SCC(=O)NCC2CCCO2)nnc1-c1ccc(OC(F)F)cc1 (centres undefined),5.8,3.2,-8.3,-20.8,1.1,-4.7,.,.,.,.,.
CCc1cc2cc(C(=O)Nc3ccc(F)cc3)sc2s1,13.1,-1.0,1.8,79.4*,18.2,47.5,5.1,12.4,-3.4,10.7,-5.8
Cc1ccccc1-c1cc(-c2ccccc2O)n[nH]1,15.8,12.7,15.8,82.8*,70.8*,83.5*,86.3*,84.7*,93.9*,42.1,61.5*
Cc1ccc(-c2cc(C(=O)N3CCCC3)no2)cc1,6.4,2.7,2.8,6.7,62.1*,67.8*,-18.3,24.4,86.1*,63.2*,2.7
CCOc1ccc(CC(=O)N/N=C(\C)c2cccnc2)cc1OCC,6.6,-9.4,4.7,-10.1,-2.9,-8.7,.,.,.,.,.
Oc1ccc(F)cc1-c1cc(-c2ccc3c(c2)OCCO3)n[nH]1,10.7,10.9,13.1,75.5*,84.4*,87.7*,87.5*,88.1*,100.1*,58.9*,56.7*
O=c1[nH]c(-c2ccc(O)cc2)nc2scc(-c3cccs3)c12,-406.7,-7.2,22.2,-4.7,-14.6,7.3,.,.,.,.,.
SMILES,SENP8 block-1,Apaf-1 inh,UBC13 inh,SENP7 block,SENP8 block-2,SENP6 inh,SENP8 conf,SENP6 conf,SENP7 confirm,Casp3 select,SENP luc ctr
O=C(NCCc1ccc(Cl)cc1)C1CCCN(c2ncnc3c2nc2n3CCCCC2)C1 (centres undefined),12.7,12.8,5.5,11.6,2.1,4.3,.,.,.,.,.
CCCOc1ccc(C(=O)Nc2ccc(Cl)cn2)cc1,7.2,19.1,4.6,83.8*,71.1*,78.0*,21.3,22.6,50.5*,39.5,20.4
COc1cccc(C(=O)O/N=C(\N)c2ccncc2)c1OC,13.6,-1.0,-0.1,1.4,-9.8,2.5,.,.,.,.,.
Cc1ccc(-c2cc3onc(-c4ccccc4)c3c(=O)n2C)cc1,3.9,15.5,4.6,96.1*,91.7*,92.8*,2.7,9.6,7.2,45.6,0.4
CC1CCC2C(C1)Nc1c(C(=O)O)cccc1C2(C)C (centres undefined),-411.6,11.1,-5.3,1.6,3.3,11.0,.,.,.,.,.
O=C(Nc1ccccc1)c1ccc2c(c1)OCCO2,28.8,-4.2,-0.6,85.3*,77.4*,93.1*,-23.1,77.1*,96.7*,91.9*,83.9*
N=C1SCC(=O)N1c1nc(-c2ccccc2)cs1,9.6,0.1,-1.1,86.6*,89.3*,96.1*,-5.3,3.8,-5.9,42.0,-5.0
CCOc1ccc(-n2nc3ccc(NC(=O)c4ccc5c(c4)OCCO5)cc3n2)cc1,-289.8,2.4,5.6,9.1,-2.6,15.7,.,.,.,.,.
